How the values were obtained:
[1] = target: Human immunodeficiency virus type 1 protease (Human immunodeficiency virus 1) (UniProt Q72874); experiment: Inhibition of virion associated RT activity relative to untreated, infected control in PBMC cells infected with HIV-1 237288 strain; assay type: cell-based
Method in brief: (§1)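 Drug dilutions, from a 20 mM stock in 60% v/v ethanol, added in duplicate to MT2 cells (5 × 10⁴ in RF10) or PBMCs (3.75 × 10⁵ in RF10/IL-2). Virus added immediately after: HIV-1 #237288 or HIV-2 ROD, 200 TCID₅₀ for MT2 or 300 TCID₅₀ for PBMC. After 6–7 days at 37 °C, supernatant virus precipitated with PEG and virion RT counted by scintillation, as % of virus-only control. IC₅₀ and IC₉₀ are the concentrations giving 50% and 90% reduction.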

[2] = test system: MT2; experiment: Concentration of compound causing death in 10% or less of cells in the absence of virus in MT2 cells infected with HIV-2 strain (ROD); assay type: functional, Homo sapiens
Method in brief: (§2)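 Cytotoxicity controls run alongside the Melbourne antiviral test: uninfected MT2 cells at 5 × 10⁴ per well in RF10, or PBMCs at 3.75 × 10⁵ per well in RF10/IL-2, exposed to duplicate drug dilutions made from a 20 mM stock in 60% v/v ethanol. Incubated 6–7 days at 37 °C, 5% CO₂, then viable cells counted by trypan blue exclusion. CC₁₀ is the highest concentration keeping counts ≥90% of the cell-only control.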

[3] = test system: MT2; experiment: Concentration required for causing death in 10% or less of cells in the absence of virus on MT2 cells infected with HIV-1 strain 237288; assay type: functional, Homo sapiens; method in brief: as §2
[4] = test system: Human immunodeficiency virus 1; experiment: Concentration required for causing death in 10% or less of cells in the absence of virus in PBMC cells infected with HIV-1 237288 strain; assay type: functional; method in brief: as §2
[5] = target: Human immunodeficiency virus type 1 protease (Human immunodeficiency virus 1) (UniProt Q72874); experiment: Inhibition of virion associated RT activity (90% decrease) relative to untreated, infected control on MT2 cells infected with HIV-1 237288 strain; assay type: cell-based; method in brief: as §1
[6] = target: Human immunodeficiency virus type 1 protease (Human immunodeficiency virus 1) (UniProt Q72874); conditions: PBMC
[7] = test system: MT2; experiment: (§3) Concentration required for causing death in 10% or less of cells in the absence of virus in MT2 cells infected with HIV-1 237288 strain; assay type: functional, Homo sapiens; method in brief: as §2
[8] = target: Human immunodeficiency virus type 1 protease (Human immunodeficiency virus 1) (UniProt Q72874); conditions: MT2
[9] = target: Human immunodeficiency virus type 1 protease (Human immunodeficiency virus 1, UniProt Q72874); experiment: Inhibitory constant against HIV-1 protease
[10] = test system: MT2; experiment: Concentration which causing death in 10% or less of cells in the absence of virus in MT2 cells infected with HIV-1 strain 237288; method in brief: as §2
[11] = test system: MT2; experiment: as §3; assay type: functional, Human immunodeficiency virus 1; method in brief: as §2

CCC(C)[C@@H]1NC(=O)[C@@H](NC[C@@H](O)C[C@@H](Cc2ccccc2)C(=O)N[C@H]2c3ccccc3C[C@H]2O)Cc2ccc(cc2)OCCCCCNC1=O (stereo not given in full)
IC90 [1]: 220 nM
CC10 [2]: 30 µM
CC10 [3]: 30 µM
CC10 [4]: 50 µM
IC90 [5]: 100 nM

CC(C)CCN(C[C@@H](O)[C@@H]1Cc2ccc(cc2)OCCCCCC(=O)N[C@@H](C(C)C)C(=O)N1)S(=O)(=O)c1ccc(N)cc1
CC10 [2]: 10 µM
CC10 [4]: 50 µM
IC90 [6]: 880 nM
CC10 [7]: 10 µM
IC90 [8]: 220 nM

CC[C@@H](C)[C@@H]1NC(=O)[C@@H](NC[C@@H](O)[C@H](Cc2ccccc2)NC(=O)[C@@H](NC(=O)c2ccc3ccccc3n2)C(C)C)Cc2ccc(cc2)OCCCNC1=O
Ki [9]: 0.3 nM

CC(C)CN(C[C@@H](O)[C@H](Cc1ccccc1)NC(=O)O[C@H]1CCOC1)S(=O)(=O)c1ccc(N)cc1
CC10 [10]: 10 µM

CC(C)(C)NC(=O)[C@@H]1CN(Cc2cccnc2)CCN1C[C@@H](O)C[C@@H](Cc1ccccc1)C(=O)N[C@H]1c2ccccc2C[C@H]1O.O
CC10 [4]: 10 µM
IC90 [8]: 93 nM
CC10 [11]: 10 µM

From ChEMBL document CHEMBL1133648, “Synthesis, stability, antiviral activity, and protease-bound structures of substrate-mimicking constrained macrocyclic inhibitors of HIV-1 protease” (J Med Chem, 2000)
